Calls of active or inactive are those of the source. No cut-off for these calls is given here.
Key:
[1] = target: Cruzipain (Trypanosoma cruzi) (UniProt P25779); experiment: Inhibition of Trypanosoma cruzi Tulahuen 2 cruzipain at 100 uM
Summary of the method: (§1)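 Cruzipain purified from Tulahuen 2 epimastigotes by ConA-Sepharose affinity chromatography. Assayed in 50 mM Tris-acetate pH 8.0 with 0.3 mM Bz-Pro-Phe-Arg-pNA and 10 mM β-mercaptoethanol, A410 followed at 30 °C. Inhibitors added in DMSO, controls with matching DMSO, E-64 as reference. Tested at 10-100 µM; means of at least two measurements.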

Trypanosoma cruzi [2] = experiment: Antitrypanosomal activity against Trypanosoma cruzi Tulahuen 2; assay type: functional, organism-based
Summary of the method: (§2)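 Epimastigotes from 5-day stationary culture inoculated at 1 × 10^6 cells/mL into medium with compound added from DMSO stock (final DMSO ≤0.4%; control 0.4% DMSO, no compound). Growth followed by A600; % inhibition from day 0 and day 5 absorbance versus control. IC50 = concentration reducing the day-5 absorbance ratio to 50%. Single-dose screen at 25 µM. Means of three experiments.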

Trypanosoma cruzi [3] = experiment: Antitrypanosomal activity against Trypanosoma cruzi CL Brener; assay type: functional, organism-based; summary of the method: as §2
Trypanosoma cruzi [4] = experiment: Antitrypanosomal activity against Trypanosoma cruzi Y; assay type: functional, organism-based; summary of the method: as §2
THP-1 = experiment: Cytotoxicity against human THP1 cells after 48 hrs; assay type: cell-based; conditions: THP-1, 48 h
Summary of the method: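 THP-1 human macrophages in RPMI 1640 with 20% heat-inactivated FCS, left to attach 48 h at 37 °C, 5% CO2. Exposed to compounds at 25-1000 µM for 48 h, washed, then MTT 0.4 mg/mL for 3 h. Formazan dissolved in DMSO and read at OD595; % cytotoxicity corrected for compound-in-medium blanks. Triplicates per concentration, six growth controls; mean of two experiments.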

[5] = Selectivity index, ratio of IC50 for human THP1 cells to IC50 for Trypanosoma cruzi Tulahuen 2; assay type: functional, THP-1
[6] = Selectivity index, ratio of IC50 for human THP1 cells to IC50 for Trypanosoma cruzi CL Brener; assay type: functional, THP-1
[7] = Selectivity index, ratio of IC50 for human THP1 cells to IC50 for Trypanosoma cruzi Y; assay type: functional, THP-1
[8] = target: Cruzipain (Trypanosoma cruzi) (UniProt P25779); experiment: Inhibition of Trypanosoma cruzi Tulahuen 2 cruzipain at 10 uM; summary of the method: as §1
[9] = target: Cruzipain (Trypanosoma cruzi) (UniProt P25779); experiment: Inhibition of Trypanosoma cruzi Tulahuen 2 cruzipain at 20 uM; summary of the method: as §1
[10] = target: Cruzipain (Trypanosoma cruzi) (UniProt P25779); experiment: Inhibition of Trypanosoma cruzi Tulahuen 2 cruzipain at 50 uM; summary of the method: as §1
Cruzipain [11] = target: T1, Cruzipain (Trypanosoma cruzi, UniProt P25779); experiment: Inhibition of Trypanosoma cruzi Tulahuen 2 cruzipain; summary of the method: as §1
Cruzipain [12] = target: T1, Cruzipain; experiment: Binding affinity to Trypanosoma cruzi Tulahuen 2 cruzipain
[13] = target: Trypanothione reductase (Trypanosoma cruzi) (UniProt P28593); experiment: Inhibition of Trypanosoma cruzi trypanothione reductase assessed as volume activity per minute at 100 uM
[14] = target: Trypanothione reductase (Trypanosoma cruzi) (UniProt P28593); experiment: Inhibition of Trypanosoma cruzi trypanothione reductase assessed as volume activity per min at 100 uM in presence of NADPH
Summary of the method: (§3)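 Time-dependent inactivation: 170 mU recombinant TR incubated at 25 °C in 40 mM HEPES, 1 mM EDTA, pH 7.5 with 100 µM inhibitor, with or without 160 µM NADPH, for 0-24 h. Aliquots diluted 200-fold and residual activity measured in the standard NADPH/TS2 assay at 340 nm. Controls: TR plus NADPH with DMSO, and TR plus inhibitor.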

[15] = target: Trypanothione reductase (Trypanosoma cruzi) (UniProt P28593); experiment: Inhibition of Trypanosoma cruzi trypanothione reductase assessed as volume activity per min at 100 uM after 1 hr; summary of the method: as §3
[16] = target: Trypanothione reductase (Trypanosoma cruzi) (UniProt P28593); experiment: Inhibition of Trypanosoma cruzi trypanothione reductase assessed as volume activity per min at 100 uM in presence of NADPH after 1 hr; summary of the method: as §3
Trypanosoma cruzi [17] = experiment: Effect on oxygen uptake in Trypanosoma cruzi Tulahuen 2 at 200 uM; assay type: functional, organism-based
Summary of the method: (§4)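 Tulahuen 2 epimastigotes grown 5 days, washed, resuspended in phosphate-saline buffer pH 7.4 with 5.5 mM glucose at 0.2 mg protein/mL (40 × 10^6 parasites/mL). O2 consumption measured by Clark electrode at 28 °C, compound 200 µM final in DMSO; control with 0.1% DMSO. Cyanide-insensitive respiration measured after 20 mM KCN.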

Trypanosoma cruzi [18] = experiment: Effect on oxygen uptake in Trypanosoma cruzi Tulahuen 2 assessed as increase in oxygen consumption at 200 uM; assay type: functional, organism-based; summary of the method: as §4
[19] = target: Trypanothione reductase (Trypanosoma cruzi) (UniProt P28593); experiment: Inhibition of Trypanosoma cruzi trypanothione reductase assessed as volume activity per min at 100 uM in presence of NADPH after 4 hrs; summary of the method: as §3
Mus musculus = experiment: Toxicity in Trypanosoma cruzi Tulahuen 2 infected Swiss mouse model of Chagas disease at 60 mg/kg, po; conditions: in vivo
Trypanosoma cruzi [20] = experiment: Antitrypanosomal activity against Trypanosoma cruzi Tulahuen 2 infected Swiss mouse model of Chagas disease at 60 mg/kg, po after 41 days post infection
Trypanosoma cruzi [21] = experiment: Antitrypanosomal activity against Trypanosoma cruzi Tulahuen 2 infected Swiss mouse model of Chagas disease at 60 mg/kg, po after 35 days post infection
[22] = target: Trypanothione reductase (Trypanosoma cruzi) (UniProt P28593); experiment: Inhibition of Trypanosoma cruzi trypanothione reductase assessed as volume activity per min at 100 uM after 4 hrs; summary of the method: as §3
[23] = target: Trypanothione reductase (Trypanosoma cruzi) (UniProt P28593); experiment: Inhibition of Trypanosoma cruzi trypanothione reductase at 100 uM
[24] = target: Cruzipain (Trypanosoma cruzi) (UniProt P25779); experiment: Inhibition of Trypanosoma cruzi Tulahuen 2 cruzipain at 25 uM; summary of the method: as §1
[25] = target: Trypanothione reductase (Trypanosoma cruzi) (UniProt P28593); experiment: Inhibition of Trypanosoma cruzi trypanothione reductase assessed as volume activity per min at 100 uM after 24 hrs; summary of the method: as §3
[26] = target: Trypanothione reductase (Trypanosoma cruzi) (UniProt P28593); experiment: Inhibition of Trypanosoma cruzi trypanothione reductase assessed as volume activity per min at 100 uM in presence of NADPH after 24 hrs; summary of the method: as §3
[27] = target: Trypanothione reductase (Trypanosoma cruzi) (UniProt P28593); experiment: Inhibition of Trypanosoma cruzi trypanothione reductase assessed as volume activity per min at 100 uM after 3 hrs; summary of the method: as §3

Chain of Cruzipain (Trypanosoma cruzi) (P25779 123-467 limits assumed): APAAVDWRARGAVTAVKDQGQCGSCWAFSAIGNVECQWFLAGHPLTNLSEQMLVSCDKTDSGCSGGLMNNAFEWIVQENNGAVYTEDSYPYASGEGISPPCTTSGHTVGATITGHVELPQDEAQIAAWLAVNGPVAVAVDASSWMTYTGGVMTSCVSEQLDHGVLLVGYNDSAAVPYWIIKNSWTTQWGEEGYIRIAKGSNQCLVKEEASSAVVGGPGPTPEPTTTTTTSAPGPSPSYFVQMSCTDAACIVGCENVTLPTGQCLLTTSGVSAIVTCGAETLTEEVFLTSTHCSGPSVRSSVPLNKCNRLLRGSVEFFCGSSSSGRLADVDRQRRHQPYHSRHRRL
T1 sequence (P25779 whole entry): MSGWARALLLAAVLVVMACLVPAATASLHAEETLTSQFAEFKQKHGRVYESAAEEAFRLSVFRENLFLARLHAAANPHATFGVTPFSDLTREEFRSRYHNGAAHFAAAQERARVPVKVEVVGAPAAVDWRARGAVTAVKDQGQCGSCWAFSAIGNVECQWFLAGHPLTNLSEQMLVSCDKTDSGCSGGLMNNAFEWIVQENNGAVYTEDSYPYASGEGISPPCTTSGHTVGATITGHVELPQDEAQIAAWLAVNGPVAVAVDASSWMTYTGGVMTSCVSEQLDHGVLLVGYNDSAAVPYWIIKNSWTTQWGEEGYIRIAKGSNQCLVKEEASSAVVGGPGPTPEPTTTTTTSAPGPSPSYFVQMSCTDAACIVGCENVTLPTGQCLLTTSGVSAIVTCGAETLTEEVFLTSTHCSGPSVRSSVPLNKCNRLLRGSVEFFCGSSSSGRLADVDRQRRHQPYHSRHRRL
Chain of Trypanothione reductase (Trypanosoma cruzi) (P28593 whole entry, looked up): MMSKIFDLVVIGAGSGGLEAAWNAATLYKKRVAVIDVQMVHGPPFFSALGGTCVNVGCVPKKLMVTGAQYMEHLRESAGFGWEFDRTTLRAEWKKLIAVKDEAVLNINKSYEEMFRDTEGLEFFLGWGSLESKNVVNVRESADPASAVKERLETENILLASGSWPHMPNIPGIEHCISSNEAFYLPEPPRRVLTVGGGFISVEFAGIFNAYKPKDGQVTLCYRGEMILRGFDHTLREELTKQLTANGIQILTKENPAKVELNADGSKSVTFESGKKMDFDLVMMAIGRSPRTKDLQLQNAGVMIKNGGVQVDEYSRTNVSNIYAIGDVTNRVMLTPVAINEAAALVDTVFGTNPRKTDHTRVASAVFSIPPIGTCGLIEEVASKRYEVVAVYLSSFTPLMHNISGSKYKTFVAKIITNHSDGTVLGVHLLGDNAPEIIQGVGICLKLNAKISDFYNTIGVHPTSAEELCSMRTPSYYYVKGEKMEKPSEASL

inhibition [1] | IC50 (Trypanosoma cruzi [2]) | IC50 (Trypanosoma cruzi [3]) | IC50 (Trypanosoma cruzi [4]) | inhibition [8] | inhibition [9] | inhibition [10] | SMILES | IC50 (THP-1) | Ratio IC50 [5] | Ratio IC50 [6] | Ratio IC50 [7] | Activity (Mus musculus) | Activity (Trypanosoma cruzi [20]) | Activity (Trypanosoma cruzi [21]) | other results
22% | 10.8 µM | 7.5 µM | 6.2 µM | 12% | 0% | 43% | [O-][n+]1onc2cc(/C=C/c3ccccc3)ccc21 | 110 µM | 10.2 | 14.7 | 17.7 | – | – | – | –
19% | 1.1 µM | 6.1 µM | 2.1 µM | 2% | 3% | 24% | O=S(=O)(/C=C\c1ccc2c(c1)no[n+]2[O-])c1ccccc1 | 109 µM | 99.1 | 17.9 | 51.9 | Non-toxic | Active | Active | IC50 (Cruzipain [11]): > 50 µM; Kd (Cruzipain [12]): 1100 µM; deltaA [13]: 0.104; deltaA [14]: 0.097; deltaA [15]: 0.102; deltaA [16]: 0.084; Activity (Trypanosoma cruzi [17]): inactive; Activity (Trypanosoma cruzi [18]): inactive; deltaA [19]: 0.088
– | 7.4 µM | 4.5 µM | 3.8 µM | – | – | – | O=C(Cn1ccnc1[N+](=O)[O-])NCc1ccccc1 [BENZNIDAZOLE] | – | – | – | – | Non-toxic | – | – | –
0% | 1.6 µM | 7.6 µM | 5 µM | 0% | 0% | 35% | O=S(=O)(/C=C/c1ccc2c(c1)no[n+]2[O-])c1ccccc1 | 409 µM | 255.6 | 53.8 | 81.8 | Non-toxic | Active | Active | IC50 (Cruzipain [11]): > 50 µM; Kd (Cruzipain [12]): 500 µM; deltaA [13]: 0.102; deltaA [14]: 0.101; deltaA [15]: 0.11; deltaA [16]: 0.099; Activity (Trypanosoma cruzi [17]): inactive; Activity (Trypanosoma cruzi [18]): inactive; deltaA [22]: 0.106; deltaA [19]: 0.098
44% | 7 µM | 15.7 µM | 9 µM | 19% | 11% | 20% | [O-][n+]1onc2cc(/C=C\c3ccccc3)ccc21 | 62.6 µM | 8.9 | 4 | 7 | – | – | – | –
– | 3.8 µM | 3.5 µM | 10 µM | – | – | – | [O-][n+]1onc2cc(/C=C\Sc3ccccc3)ccc21 | – | – | – | – | Non-toxic | Active | Active | –
– | 17.1 µM | 42 µM | 44.7 µM | – | – | – | CN(C/C=C/C#CC(C)(C)C)Cc1cccc2ccccc12 [TERBINAFINE] | 329 µM | 19.3 | 7.8 | 7.4 | – | – | – | –
– | 14.6 µM | 9.1 µM | 12.3 µM | – | – | – | C=CS(=O)(=O)Cc1ccc2c(c1)no[n+]2[O-] | 274 µM | 18.8 | 30.1 | 22.3 | – | – | – | –
12% | 2.6 µM | 15.1 µM | 8.8 µM | 2% | 0% | 24% | [O-][n+]1onc2cc(/C=C/[S+]([O-])c3ccccc3)ccc21 (stereo not drawn) | 124 µM | 47.7 | 8.2 | 14.1 | Non-toxic | Active | Active | inhibition [23]: 13%; deltaA [13]: 0.104; deltaA [14]: 0.103; deltaA [15]: 0.086; deltaA [16]: 0.105; deltaA [22]: 0.091; deltaA [19]: 0.105
– | > 25 µM | – | – | – | – | – | O=S(=O)(CCO)Cc1ccc2c(c1)no[n+]2[O-] | 300 µM | <12 | – | – | – | – | – | –
– | 2.6 µM | 4.7 µM | 7.6 µM | 0% | – | 25% | [O-][n+]1onc2cc(/C=C/Sc3ccccc3)ccc21 | – | – | – | – | Non-toxic | Active | Active | inhibition [24]: 15%
– | – | – | – | 100% | – | – | CC(C)C[C@H](NC(=O)[C@H]1O[C@@H]1C(=O)O)C(=O)NCCCCN=C(N)N | – | – | – | – | – | – | – | –
3% | 0.7 µM | 5 µM | 1.5 µM | 0% | 23% | 8% | [O-][n+]1onc2cc(/C=C\[S+]([O-])c3ccccc3)ccc21 (stereo not drawn) | 105 µM | 150 | 21 | 70 | Non-toxic | Active | Active | deltaA [13]: 0.101; deltaA [14]: 0.107; deltaA [15]: 0.107; deltaA [16]: 0.107; deltaA [25]: 0.108; deltaA [26]: 0.081; deltaA [27]: 0.09

SMILES | inhibition [1] | IC50 (Trypanosoma cruzi [2]) | IC50 (Trypanosoma cruzi [3]) | IC50 (Trypanosoma cruzi [4]) | inhibition [8] | inhibition [9] | inhibition [10] | IC50 (THP-1) | Ratio IC50 [5] | Ratio IC50 [6] | Ratio IC50 [7] | Activity (Mus musculus) | Activity (Trypanosoma cruzi [20]) | Activity (Trypanosoma cruzi [21]) | other results
CC(=O)N1CCN(c2ccc(OCC3COC(Cn4ccnc4)(c4ccc(Cl)cc4Cl)O3)cc2)CC1 (stereo not drawn) [KETOCONAZOLE] | – | 10 µM | 5 µM | 9.8 µM | – | – | – | 44 µM | 4.4 | 8.8 | 4.5 | – | – | – | –
CC1CS(=O)(=O)CCN1/N=C/c1ccc([N+](=O)[O-])o1 (stereo not drawn) [NIFURTIMOX] | – | 7.7 µM | 8.5 µM | 6.5 µM | – | – | – | – | – | – | – | – | – | – | –
